Peptide text beside a SMILES is read from it. * marks the point of attachment. X1 = C=CCN1CCC[C@H]1CNC(=O)c1cc(CCCSC2CC(=O)N(CCCCCC(=O)*)C2=O)cc(OC)c1OC
Tests used:
[1] = Activity at P-gp in hCMEC/D3 cells at 0.1 to 50 uM after 15 mins by calcein-AM assay; assay type: ADME, cell-based; conditions: human, cmec/d3, 0.25 h
[2] = biological target: D(2) dopamine receptor (Homo sapiens, UniProt P14416); test: Displacement of [3H]spiperone from human D2 receptor transfected in HEK cells; assay type: cell-based, HEK293
[3] = Cytotoxicity against hCMEC/D3 cells at 0.1 to 50 uM after 4 hrs by Alamar Blue assay; assay type: cell-based; conditions: human, hcmec/d3, 4 h
Procedure, shortened: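 Cytotoxicity was tested by AlamarBlue on hCMEC/D3 cells, the same cells used for the calcein assay. The read-out is the fall in metabolic activity, seen as reduced redox potential of viable cells.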

D(2) dopamine receptor, sequence (P14416 whole entry): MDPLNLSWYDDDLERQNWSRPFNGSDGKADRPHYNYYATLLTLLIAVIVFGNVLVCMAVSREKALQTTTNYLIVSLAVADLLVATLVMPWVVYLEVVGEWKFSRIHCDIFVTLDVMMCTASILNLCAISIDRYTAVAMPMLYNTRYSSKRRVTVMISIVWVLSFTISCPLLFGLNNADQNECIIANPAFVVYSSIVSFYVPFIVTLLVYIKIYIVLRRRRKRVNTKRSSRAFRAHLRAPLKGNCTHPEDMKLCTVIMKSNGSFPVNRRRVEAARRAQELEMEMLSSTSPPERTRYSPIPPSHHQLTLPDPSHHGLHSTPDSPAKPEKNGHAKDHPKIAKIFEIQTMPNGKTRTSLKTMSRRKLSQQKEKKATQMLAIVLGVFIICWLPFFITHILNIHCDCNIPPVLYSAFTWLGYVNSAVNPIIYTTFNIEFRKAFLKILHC

Compound	Activity [1]	Ki [2]	Activity [3]
C=CCN1CCC[C@H]1CNC(=O)c1cc(CCCSC2CC(=O)N(CCCCCC(=O)NCCOCCOCCOCCOCCC(=O)N[C@@H](CCCCNC(=O)CN3CCN(CC(=O)O)CCN(CC(=O)O)CCN(CC(=O)O)CC3)C(=O)N[C@@H](Cc3cnc[nH]3)C(=O)N[C@@H](C)C(=O)N[C@H](C(=O)N[C@@H](Cc3ccc(O)cc3)C(=O)N3CCC[C@H]3C(=O)N[C@@H](CCCNC(=N)N)C(=O)N[C@@H](Cc3cnc[nH]3)C(=O)O)[C@@H](C)CC)C2=O)cc(OC)c1OC (stereo partly specified)	Not Active	52 nM	Non-toxic
C=CCN1CCC[C@H]1CNC(=O)c1cc(CCCSC2CC(=O)N(CCCCCC(=O)NCCOCCOCCOCCOCCC(=O)N[C@@H](Cc3cnc[nH]3)C(=O)N[C@@H](C)C(=O)N[C@H](C(=O)N[C@@H](Cc3ccc(O)cc3)C(=O)N3CCC[C@H]3C(=O)N[C@@H](CCCNC(=N)N)C(=O)N[C@@H](Cc3cnc[nH]3)C(=O)O)[C@@H](C)CC)C2=O)cc(OC)c1OC (stereo partly specified)	Not Active	1.47 nM	Non-toxic
C=CCN1CCC[C@H]1CNC(=O)c1cc(CCCSC2CC(=O)N(CCCCCC(=O)N[C@H](C(=O)N[C@@H](Cc3ccccc3)C(=O)N[C@@H](Cc3ccccc3)C(=O)N[C@@H](Cc3ccc(O)cc3)C(=O)NCC(=O)NCC(=O)N[C@@H](CO)C(=O)N[C@@H](CCCNC(=N)N)C(=O)NCC(=O)N[C@@H](CCCCNC(=O)CN3CCN(CC(=O)O)CCN(CC(=O)O)CCN(CC(=O)O)CC3)C(=O)N[C@@H](CCCNC(=N)N)C(=O)N[C@@H](CC(N)=O)C(=O)N[C@@H](CC(N)=O)C(=O)N[C@@H](Cc3ccccc3)C(=O)N[C@@H](CCCCN)C(=O)N[C@H](C(=O)N[C@@H](CCC(=O)O)C(=O)N[C@@H](CCC(=O)O)C(=O)N[C@@H](Cc3ccc(O)cc3)C(=O)O)[C@@H](C)O)[C@@H](C)O)C2=O)cc(OC)c1OC (stereo partly specified)	Not Active	8.01 nM	Non-toxic
C=CCN1CCC[C@H]1CNC(=O)c1cc(CCCSC2CC(=O)N(CCCCCC(=O)N[C@H](C(=O)N[C@@H](Cc3ccccc3)C(=O)N[C@@H](Cc3ccccc3)C(=O)N[C@@H](Cc3ccc(O)cc3)C(=O)NCC(=O)NCC(=O)N[C@@H](CO)C(=O)N[C@@H](CCCNC(=N)N)C(=O)NCC(=O)N[C@@H](CCCCNC(=O)CN3CCN(CC(=O)O)CCN(CC(=O)O)CCN(CC(=O)O)CC3)C(=O)N[C@@H](CCCNC(=N)N)C(=O)N[C@@H](CC(N)=O)C(=O)N[C@@H](CC(N)=O)C(=O)N[C@@H](Cc3ccccc3)C(=O)N[C@@H](CCCC[n+]3c(C)cc(/C=C/C=C/c4ccc(N(C)C)cc4)cc3C)C(=O)N[C@H](C(=O)N[C@@H](CCC(=O)O)C(=O)N[C@@H](CCC(=O)O)C(=O)N[C@@H](Cc3ccc(O)cc3)C(=O)O)[C@@H](C)O)[C@@H](C)O)C2=O)cc(OC)c1OC (stereo partly specified)		64.2 nM	
C=CCN1CCC[C@H]1CNC(=O)c1cc(CCCF)ccc1OC		0.63 nM	
C=CCN1CCC[C@H]1CNC(=O)c1cc(CCCSC2CC(=O)N(CCCCCC(=O)N[C@@H](CCCNC(=N)N)C(=O)N[C@@H](CCC(N)=O)C(=O)N[C@H](C(=O)N[C@@H](CCCCN)C(=O)N[C@H](C(=O)N[C@@H](Cc3c[nH]c4ccccc34)C(=O)N[C@@H](Cc3ccccc3)C(=O)N[C@@H](CCC(N)=O)C(=O)N[C@@H](CC(N)=O)C(=O)N[C@@H](CCCNC(=N)N)C(=O)N[C@@H](CCCNC(=N)N)C(=O)N[C@@H](CCSC)C(=O)N[C@@H](CCCCN)C(=O)N[C@@H](Cc3c[nH]c4ccccc34)C(=O)N[C@@H](CCCCN)C(=O)N[C@@H](CCCCN)C(=O)O)[C@@H](C)CC)[C@@H](C)CC)C2=O)cc(OC)c1OC (stereo partly specified)		8.14 nM	
C=CCN1CCC[C@H]1CNC(=O)c1cc(CCCSC2CC(=O)N(CCCCCC(=O)N[C@@H](CCCNC(=N)N)C(=O)N[C@@H](CCCCN)C(=O)N[C@@H](CCCCN)C(=O)N[C@@H](CCCNC(=N)N)C(=O)N[C@@H](CCCNC(=N)N)C(=O)N[C@@H](CCC(N)=O)C(=O)N[C@@H](CCCNC(=N)N)C(=O)N[C@@H](CCCNC(=N)N)C(=O)N[C@@H](CCCNC(=N)N)C(=O)O)C2=O)cc(OC)c1OC (stereo partly specified)		9.69 nM	
CC[C@H](C)[C@H](NC(=O)[C@H](C)NC(=O)[C@@H](N)Cc1cnc[nH]1)C(=O)N[C@@H](Cc1ccc(O)cc1)C(=O)N1CCC[C@H]1C(=O)N[C@@H](CCCNC(=N)N)C(=O)N[C@@H](Cc1cnc[nH]1)C(=O)O	Not Active	> 1000 nM	Non-toxic
H-VQRKRQKLMP-OH		> 1000 nM	
C=CCN1CCC[C@H]1CNC(=O)c1cc(CCCSC2CC(=O)N(CCCCCC(=O)NCC(=O)N[C@@H](Cc3c[nH]c4ccccc34)C(=O)N[C@H](C(=O)N[C@@H](CC(C)C)C(=O)N[C@@H](CC(=O)O)C(=O)N[C@@H](CO)C(=O)N[C@@H](C)C(=O)NCC(=O)N[C@@H](Cc3ccc(O)cc3)C(=O)N[C@@H](CC(C)C)C(=O)N[C@@H](CC(C)C)C(=O)NCC(=O)N[C@@H](CCCCN)C(=O)N[C@H](C(=O)N[C@@H](CC(=O)O)C(=O)N[C@@H](CC(C)C)C(=O)N[C@@H](CCCCN)C(=O)N[C@@H](C)C(=O)N[C@@H](CC(C)C)C(=O)N[C@@H](C)C(=O)N[C@@H](C)C(=O)N[C@@H](CC(C)C)C(=O)N[C@@H](C)C(=O)N[C@@H](CCCCN)C(=O)N[C@@H](CCCCN)C(=O)N[C@H](C(=O)N[C@@H](CC(C)C)C(=O)O)[C@@H](C)CC)[C@@H](C)CC)[C@@H](C)O)C2=O)cc(OC)c1OC (stereo partly specified) (X1-GWTLDSAGYLLGKIDLKALAALAKKIL-OH)		12.3 nM	
C=CCN1CCC[C@H]1CNC(=O)c1cc(CCCSC2CC(=O)N(CCCCCC(=O)NCCOCCOCCOCCOCCC(=O)N[C@@H](CCCCNC(=O)O/N=C/c3ccc([Si](F)(C(C)(C)C)C(C)(C)C)cc3)C(=O)N[C@@H](Cc3cnc[nH]3)C(=O)N[C@@H](C)C(=O)N[C@H](C(=O)N[C@@H](Cc3ccc(O)cc3)C(=O)N3CCC[C@H]3C(=O)N[C@@H](CCCNC(=N)N)C(=O)N[C@@H](Cc3cnc[nH]3)C(=O)O)[C@@H](C)CC)C2=O)cc(OC)c1OC (stereo partly specified)	Not Active	5.98 nM	Non-toxic
C=CCN1CCC[C@H]1CNC(=O)c1cc(CCCSC2CC(=O)N(CCCCCC(=O)NCCOCCOCCOCCOCCOCCOCCC(=O)N[C@H](C(=O)N[C@@H](Cc3ccccc3)C(=O)N[C@@H](Cc3ccccc3)C(=O)N[C@@H](Cc3ccc(O)cc3)C(=O)NCC(=O)NCC(=O)N[C@@H](CO)C(=O)N[C@@H](CCCNC(=N)N)C(=O)NCC(=O)N[C@@H](CCCCNC(=O)CN3CCN(CC(=O)O)CCN(CC(=O)O)CCN(CC(=O)O)CC3)C(=O)N[C@@H](CCCNC(=N)N)C(=O)N[C@@H](CC(N)=O)C(=O)N[C@@H](CC(N)=O)C(=O)N[C@@H](Cc3ccccc3)C(=O)N[C@@H](CCCCN)C(=O)N[C@H](C(=O)N[C@@H](CCC(=O)O)C(=O)N[C@@H](CCC(=O)O)C(=O)N[C@@H](Cc3ccc(O)cc3)C(=O)O)[C@@H](C)O)[C@@H](C)O)C2=O)cc(OC)c1OC (stereo partly specified)		35.8 nM	
C=CCN1CCC[C@H]1CNC(=O)c1cc(CCCSC2CC(=O)N(CCCCCC(=O)NCCOCCOCCOCCOCCOCCOCCOCCOCCC(=O)N[C@@H](Cc3cnc[nH]3)C(=O)N[C@@H](C)C(=O)N[C@H](C(=O)N[C@@H](Cc3ccc(O)cc3)C(=O)N3CCC[C@H]3C(=O)N[C@@H](CCCNC(=N)N)C(=O)N[C@@H](Cc3cnc[nH]3)C(=O)O)[C@@H](C)CC)C2=O)cc(OC)c1OC (stereo partly specified)		53.9 nM	
C=CCN1CCC[C@H]1CNC(=O)c1cc(CCCSC2CC(=O)N(CCCCCC(=O)NCCOCCOCCOCCOCCOCCOCCOCCOCCOCCOCCOCCOCCC(=O)N[C@@H](Cc3cnc[nH]3)C(=O)N[C@@H](C)C(=O)N[C@H](C(=O)N[C@@H](Cc3ccc(O)cc3)C(=O)N3CCC[C@H]3C(=O)N[C@@H](CCCNC(=N)N)C(=O)N[C@@H](Cc3cnc[nH]3)C(=O)O)[C@@H](C)CC)C2=O)cc(OC)c1OC (stereo partly specified)		25.3 nM	
C=CCN1CCC[C@H]1CNC(=O)c1cc(CCCSC2CC(=O)N(CCCCCC(=O)NCCOCCOCCOCCOCCOCCOCCC(=O)N[C@@H](Cc3cnc[nH]3)C(=O)N[C@@H](C)C(=O)N[C@H](C(=O)N[C@@H](Cc3ccc(O)cc3)C(=O)N3CCC[C@H]3C(=O)N[C@@H](CCCNC(=N)N)C(=O)N[C@@H](Cc3cnc[nH]3)C(=O)O)[C@@H](C)CC)C2=O)cc(OC)c1OC (stereo partly specified)		27.4 nM	
C=CCN1CCC[C@H]1CNC(=O)c1cc(CCCSC2CC(=O)N(CCCCCC(=O)NCCOCCOCCOCCOCCC(=O)N[C@H](C(=O)N[C@@H](Cc3ccccc3)C(=O)N[C@@H](Cc3ccccc3)C(=O)N[C@@H](Cc3ccc(O)cc3)C(=O)NCC(=O)NCC(=O)N[C@@H](CO)C(=O)N[C@@H](CCCNC(=N)N)C(=O)NCC(=O)N[C@@H](CCCCNC(=O)CN3CCN(CC(=O)O)CCN(CC(=O)O)CCN(CC(=O)O)CC3)C(=O)N[C@@H](CCCNC(=N)N)C(=O)N[C@@H](CC(N)=O)C(=O)N[C@@H](CC(N)=O)C(=O)N[C@@H](Cc3ccccc3)C(=O)N[C@@H](CCCCN)C(=O)N[C@H](C(=O)N[C@@H](CCC(=O)O)C(=O)N[C@@H](CCC(=O)O)C(=O)N[C@@H](Cc3ccc(O)cc3)C(=O)O)[C@@H](C)O)[C@@H](C)O)C2=O)cc(OC)c1OC (stereo partly specified)		26.1 nM	
